Legend:
Cricetinae gen. sp. [1] = assay: The compound was evaluated for the antifertility activity in hamster at 12.5 ug administered subcutaneously; format: functional, Cricetulus griseus
Procedure, shortened: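 Hamsters were dosed subcutaneously, daily, in groups of ten. The minimum effective dose was the lowest dose per hamster per day giving no pregnancies (no implants) in the group. Potency was derived by comparing each compound's minimum effective dose with that of natural PGF2α.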

Gerbillinae = assay: The compound was evaluated for the gerbil colon contraction in vitro on colon strips
Cricetinae gen. sp. [2] = assay: The compound was evaluated for the hamster uterine contraction in vitro on uterine strips

Structure (SMILES): CCCCC[C@H](O)/C=C/[C@@]1(F)[C@H](O)C[C@H](O)[C@@H]1C/C=C\CCCC(=O)OC
- relative potency (PGF2α = 1) (Cricetinae gen. sp. [1]): 12.5
- relative potency (PGF2α = 1) (Gerbillinae): 0.001
- relative potency (PGF2α = 1) (Cricetinae gen. sp. [2]): 0.28

Structure (SMILES): CCCCC[C@@H](O)/C(F)=C/[C@@H]1[C@@H](C/C=C\CCCC(=O)OC)[C@@H](O)C[C@H]1O
- relative potency (PGF2α = 1) (Cricetinae gen. sp. [1]): 0.5
- relative potency (PGF2α = 1) (Gerbillinae): 0.0034
- relative potency (PGF2α = 1) (Cricetinae gen. sp. [2]): 0.025

Structure (SMILES): CCCCC[C@@H](O)/C=C/[C@@]1(F)[C@H](O)C[C@H](O)[C@@H]1C/C=C\CCCC(=O)OC
- relative potency (PGF2α = 1) (Cricetinae gen. sp. [1]): 1
- relative potency (PGF2α = 1) (Gerbillinae): 0.011
- relative potency (PGF2α = 1) (Cricetinae gen. sp. [2]): 0.022

Structure (SMILES): CCCCC[C@H](O)/C(F)=C\[C@@H]1[C@@H](C/C=C\CCCC(=O)OC)[C@@H](O)C[C@H]1O
- relative potency (PGF2α = 1) (Cricetinae gen. sp. [1]): < 0.1
- relative potency (PGF2α = 1) (Gerbillinae): 0.002
- relative potency (PGF2α = 1) (Cricetinae gen. sp. [2]): 0.0002

Structure (SMILES): CCCCC[C@@H](O)/C(F)=C\[C@@H]1[C@@H](C/C=C\CCCC(=O)OC)[C@@H](O)C[C@H]1O
- relative potency (PGF2α = 1) (Cricetinae gen. sp. [1]): > 1
- relative potency (PGF2α = 1) (Gerbillinae): 0.15
- relative potency (PGF2α = 1) (Cricetinae gen. sp. [2]): 0.36

Structure (SMILES): CCCCC[C@H](O)/C(F)=C/[C@@H]1[C@@H](C/C=C\CCCC(=O)OC)[C@@H](O)C[C@H]1O
- relative potency (PGF2α = 1) (Cricetinae gen. sp. [1]): < 0.5
- relative potency (PGF2α = 1) (Gerbillinae): 0.023
- relative potency (PGF2α = 1) (Cricetinae gen. sp. [2]): 0.263

— ChEMBL document CHEMBL1121536, “C(14)-fluorinated prostaglandins: synthesis and biological evaluation of the methyl esters of (+)-14-fluoro-, (+)-15-epi-14-fluoro-, (+)-13(E)-14-fluror-, and (+)-13(E)-15-epi-14-fluoroprostaglandin F2 alpha” (1980)
